Test results from PubChem BioAssay AID624290 (Broad Institute, 2012).
Activity calls are given as the source filed them.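 The calls were made as follows: active = compounds dimming the MITF-driven luciferase signal, with fitted AC50 at most twice the top tested dose; inconclusive = flat curves with moderate signal drop, or poor-quality fits; inactive = the rest.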

system: SK-MEL-5 TRPM1-promoter luciferase reporter, 24 h; assay: TRPM1 promoter luciferase signal reduction, dose response, MITF inhibitor project, cell-based, SK-MEL-5, dry powder samples, set 2 (AID 624290)
Outline: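 material = SK-MEL-5 TRPM1-promoter luciferase reporter cells | timing = compound pinned one day after plating, 24 h exposure at 37 °C | signal = luciferase luminescence with SteadyGlo reagent, 5 min room-temperature incubation | evaluation = luminescence change reflecting TRPM1 promoter activity, decrease as inhibition | benchmarks = parthenolide as positive control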

Compound	AC50
CC(=O)NC1=C(c2ccc3c(c2)oc2ccccc23)C(=O)c2ccccc2C1=O	1.04 µM
O=C(NC1=C(c2ccc(OC(F)(F)F)cc2)C(=O)c2ccccc2C1=O)c1ccc(Br)cc1	16.3 µM
NC1=C(c2ccc(OC(F)(F)F)cc2)C(=O)c2ccccc2C1=O	20.9 µM
O=C1C(NS(=O)(=O)c2ccc(Br)cc2)=C(c2ccccc2)C(=O)c2ccccc21	18.5 µM
O=C1C(NS(=O)(=O)c2ccc(Br)s2)=C(N2CCOCC2)C(=O)c2ccccc21	10.5 µM
O=C1C(NS(=O)(=O)c2ccccc2)=C(N2CCOCC2)C(=O)c2ccccc21	10.5 µM
O=C1C(Nc2ccccc2)=C(N2CCSCC2)C(=O)c2ccccc21	11.9 µM
O=C1C(Nc2ccccc2)=C(NS(=O)(=O)c2ccccc2[N+](=O)[O-])C(=O)c2ccccc21	17.9 µM
CCN1CCN(C2=C(Nc3ccccc3)C(=O)c3ccccc3C2=O)CC1	2.34 µM
Cc1ccc(C(=O)NC2=C(c3ccc(OC(F)(F)F)cc3)C(=O)c3ccccc3C2=O)o1	12.4 µM
C[C@@H](NC1=C(Nc2ccccc2)C(=O)c2ccccc2C1=O)c1ccccc1	6.71 µM
C=CCNC1=C(NS(=O)(=O)c2cccs2)C(=O)c2ccccc2C1=O	16 µM
CN1CCN(C2=C(NC(=O)c3ccc(Br)cc3)C(=O)c3ccccc3C2=O)CC1	0.685 µM
CC(=O)NC1=C(c2ccc(Cl)cc2)C(=O)c2ccccc2C1=O	4.56 µM
C=CCNC1=C(Nc2ccccc2)C(=O)c2ccccc2C1=O	8.22 µM
O=C1C(NS(=O)(=O)c2ccccc2)=C(N2CCCCC2)C(=O)c2ccccc21	21.5 µM
O=C1C(NS(=O)(=O)c2cccs2)=C(N2CCOCC2)C(=O)c2ccccc21	10.2 µM
CCN1CCN(C2=C(NS(=O)(=O)c3cccs3)C(=O)c3ccccc3C2=O)CC1	2.8 µM
O=C1C(NS(=O)(=O)c2cccs2)=C(N2CCCCC2)C(=O)c2ccccc21	21.3 µM
O=C1C(Nc2ccccc2)=C(N2CCCCC2)C(=O)c2ccccc21	9.81 µM
COc1ccc(S(=O)(=O)N(C(C)=O)c2ccc(OC(C)=O)c3ccccc23)cc1[N+](=O)[O-]	6.36 µM
O=C(NC1=C(c2ccccc2)C(=O)c2ccccc2C1=O)c1ccccc1	3.73 µM
O=C(CNc1cccc2ccccc12)N/N=C/c1ccc([N+](=O)[O-])o1	1.52 µM
CC(=O)NC1=C(c2cccc(Cl)c2)C(=O)c2ccccc2C1=O	2.31 µM
C=CCNC1=C(NCCCN2CCOCC2)C(=O)c2ccccc2C1=O	10.5 µM
CCN1c2ccccc2NC2N=C(OC)C(c3ccccc3)C21 (stereo unspecified)	2.44 µM

Compound	AC50
O=C1C(NS(=O)(=O)c2ccc(Br)s2)=C(N2CCCCC2)C(=O)c2ccccc21	16.6 µM
COc1ccc(C2=C(NC(=O)c3ccccc3OC)C(=O)c3ccccc3C2=O)cc1	25.4 µM
C=CCNC1=C(N2CCN(C)CC2)C(=O)c2ccccc2C1=O	4.58 µM
CCN1CCN(C2=C(NS(=O)(=O)c3ccc(Br)cc3)C(=O)c3ccccc3C2=O)CC1	4.27 µM
O=C1C(NS(=O)(=O)c2ccc(Br)cc2)=C(N2CCOCC2)C(=O)c2ccccc21	6.22 µM
COc1ccc(C2=C(NC(=O)c3cccc(Cl)c3)C(=O)c3ccccc3C2=O)cc1	15.1 µM
O=C(NC1=C(N2CCSCC2)C(=O)c2ccccc2C1=O)c1ccc(Br)cc1	6.2 µM
O=C(NC1=C(c2ccc(Oc3ccccc3)cc2)C(=O)c2ccccc2C1=O)c1ccccc1	> 70 µM (inactive)
CN1CCN(C2=C(Nc3ccccc3)C(=O)c3ccccc3C2=O)CC1	4.21 µM
CN1CCN(C2=C(NS(=O)(=O)c3cccs3)C(=O)c3ccccc3C2=O)CC1	1.94 µM
O=C1C(NS(=O)(=O)c2ccc(Br)s2)=C(N2CCSCC2)C(=O)c2ccccc21	12.1 µM
COc1ccc(C2=C(NC(=O)c3ccc4ccccc4c3)C(=O)c3ccccc3C2=O)cc1	> 70 µM (inactive)
C=CCNC1=C(N2CCOCC2)C(=O)c2ccccc2C1=O	2.17 µM
COc1ccc(C2=C(N)C(=O)c3ccccc3C2=O)cc1	35.1 µM
CCN(CC)CCNC1=C(Nc2ccccc2)C(=O)c2ccccc2C1=O	1.66 µM
O=C(NC1=C(c2ccc(OC(F)(F)F)cc2)C(=O)c2ccccc2C1=O)c1ccccc1F	12 µM
NC1=CC(=O)c2ccccc2C1=O	1.1 µM
Cc1ccc(C(=O)NC2=C(c3ccccc3)C(=O)c3ccccc3C2=O)o1	4.25 µM
CC(=O)NC1=C(c2ccc(Oc3ccccc3)cc2)C(=O)c2ccccc2C1=O	17 µM
NC1=C(NC(=O)c2ccccc2)C(=O)c2ccccc2C1=O	3.65 µM
C=CCNC1=C(NCC=C)C(=O)c2ccccc2C1=O	> 70 µM (inactive)
CC(=O)N(C)C1=C(N2CCCCC2)C(=O)c2ccccc2C1=O	0.576 µM
CCN1CCN(C2=C(N(C)C(C)=O)C(=O)c3ccccc3C2=O)CC1	0.561 µM
O=C(NC1=C(N2CCSCC2)C(=O)c2ccccc2C1=O)c1ccccc1	3.07 µM
O=C(NC1=C(N2CCCCC2)C(=O)c2ccccc2C1=O)c1ccccc1	> 32 µM (inactive)
CCN1CCN(C2=C(NS(=O)(=O)c3ccc(Br)s3)C(=O)c3ccccc3C2=O)CC1	2.97 µM

Compound	AC50
CC(=O)N(C)C1=C(N2CCN(C)CC2)C(=O)c2ccccc2C1=O	0.432 µM
CCN1CCN(C2=C(NC(=O)c3ccc(Br)cc3)C(=O)c3ccccc3C2=O)CC1	0.433 µM
O=C(NC1=C(c2ccccc2)C(=O)c2ccccc2C1=O)c1ccco1	6.33 µM
O=C1C(NCCCN2CCOCC2)=C(Nc2ccccc2)C(=O)c2ccccc21	7.78 µM
COc1ccc(C2=C(NC(C)=O)C(=O)c3ccccc3C2=O)cc1	4.13 µM
O=C1C(NS(=O)(=O)c2ccc(Br)cc2)=C(N2CCSCC2)C(=O)c2ccccc21	13.9 µM
C=CCNC1=C(N2CCN(CC)CC2)C(=O)c2ccccc2C1=O	4.69 µM
C=CCNC1=C(N2CCSCC2)C(=O)c2ccccc2C1=O	5.12 µM
CC(=O)N(C)C1=C(N2CCOCC2)C(=O)c2ccccc2C1=O	2.04 µM
O=C(NC1=C(c2ccc(OC(F)(F)F)cc2)C(=O)c2ccccc2C1=O)c1ccccc1	16.6 µM
CC(=O)NC1=C(c2ccccc2)C(=O)c2ccccc2C1=O	4.94 µM
CN1CCN(C2=C(NS(=O)(=O)c3ccc(Br)s3)C(=O)c3ccccc3C2=O)CC1	2.53 µM
O=C1C(NS(=O)(=O)c2ccc(Br)cc2)=C(c2ccc(OC(F)(F)F)cc2)C(=O)c2ccccc21	10.4 µM
CN1CCN(C2=C(NC(=O)c3ccccc3)C(=O)c3ccccc3C2=O)CC1	0.524 µM
COc1ccc(C2=C(NC(=O)c3cccc(OC)c3)C(=O)c3ccccc3C2=O)cc1	7.97 µM
O=C(NC1=C(N2CCOCC2)C(=O)c2ccccc2C1=O)c1ccc(Br)cc1	4.96 µM
COc1ccc(C(=O)NC2=C(c3ccc(OC(F)(F)F)cc3)C(=O)c3ccccc3C2=O)cc1	34.1 µM
O=C(NC1=C(N2CCOCC2)C(=O)c2ccccc2C1=O)c1ccccc1	5.21 µM
C=C1C(=O)OC2C1CC/C(C)=C\CCC1(C)OC21 (stereo unspecified)	5.01 µM
COC1=C(NS(=O)(=O)c2ccccc2)C(=O)c2ccccc2C1=O	4.56 µM
CCN(CC)CCCCNC1=C(Nc2ccccc2)C(=O)c2ccccc2C1=O	5.75 µM
COc1cccc(-c2cc(C(=O)NC3=C(Cl)C(=O)c4ccccc4C3=O)ccc2OC)c1	2.5 µM
COc1ccc(C2=C(NC(=O)c3ccccc3Cl)C(=O)c3ccccc3C2=O)cc1	4.92 µM
C=CCNC1=C(NCCN(CC)CC)C(=O)c2ccccc2C1=O	1.88 µM
